{"source": "paper PMC8911528", "about": "(Organic & biomolecular chemistry, 2021)", "key": {"[1]": {"target": "T1, SF3B subunit of the spliceosome (Homo sapiens, UniProt O75533+Q7RTV0)", "settings": "cited from earlier work"}, "[2]": {"target": "T1, SF3B subunit of the spliceosome", "experiment": "In vitro splicing assay", "type": "biochemical", "settings": "for reduction in splicing inhibitory potency compared to herboxidiene: relative to herboxidiene", "method_in_brief": "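Radiolabeled RNA splicing substrate incubated in human cell nuclear extract with a dose range of test compound or DMSO control. RNA resolved by denaturing PAGE and bands quantified by phosphorimaging. Splicing efficiency is mRNA over total substrate RNA, normalised to DMSO. IC50 (half-maximal reduction of splicing versus DMSO) is from nonlinear regression, [inhibitor] vs normalised response, on three independent measurements, with 95% confidence intervals.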"}, "WI-38": {"test_system": "WI-38", "settings": "human normal fibroblast cell line WI-38; cited from earlier work"}, "human cells": {"test_system": "human cells", "settings": "cited from earlier work"}}, "data": [{"molecule": "5(R)-hydroxy herboxidiene [Compound 6]", "values": [{"measurement": "splicing inhibition relative to herboxidiene", "setting": "[1]", "value": "slightly lower splicing inhibition than herboxidiene"}]}, {"molecule": "C=C1CC[C@H](CC(=O)O)O[C@@H]1/C(C)=C/C=C/[C@@H](C)C[C@@]1(C)O[C@@H]1[C@H](C)[C@@H](OC)[C@@H](C)O", "note": "[Compound 12, 2-((2R,6S)-6-((S,2E,4E)-7-((2R,3R)-3-((2R,3R,4R)-4-hydroxy-3-methoxypentan-2-yl)-2-methyloxiran-2-yl)-6-methylhepta-2,4-dien-2-yl)-5-methylenetetrahydro-2H-pyran-2-yl)acetic acid]", "values": [{"measurement": "IC50", "setting": "[2]", "value": 400, "unit": "nM"}]}, {"molecule": "CO[C@H]([C@@H](C)[C@H]1O[C@]1(C)C[C@H](C)/C=C/C=C(\\C)[C@H]1O[C@@H](CC(=O)O)CC[C@H]1C)[C@@H](C)O", "note": "[Compound 13, 2-((2R,5R,6S)-6-((S,2E,4E)-7-((2R,3R)-3-((2R,3R,4R)-4-hydroxy-3-methoxypentan-2-yl)-2-methyloxiran-2-yl)-6-methylhepta-2,4-dien-2-yl)-5-methyltetrahydro-2H-pyran-2-yl)acetic acid]", "values": [{"measurement": "IC50", "setting": "[2]", "value": 2500, "unit": "nM"}, {"measurement": "reduction in splicing inhibitory potency compared to herboxidiene", "setting": "[2]", "value": "about 6 fold"}]}, {"molecule": "CO[C@H]([C@@H](C)[C@H]1O[C@]1(C)C[C@H](C)/C=C/C=C(\\C)[C@H]1O[C@@H](CC(=O)O)CCC12CC2)[C@@H](C)O", "note": "[Compound 14, 2-((4S,6R)-4-((S,2E,4E)-7-((2R,3R)-3-((2R,3R,4R)-4-hydroxy-3-methoxypentan-2-yl)-2-methyloxiran-2-yl)-6-methylhepta-2,4-dien-2-yl)-5-oxaspiro[2.5]octan-6-yl)acetic acid]", "values": [{"measurement": "IC50", "setting": "[2]", "value": 5200, "unit": "nM"}, {"measurement": "loss of splicing inhibitory activity compared to gem-dimethyl derivative", "setting": "[2]; relative to gem-dimethyl derivative 15", "value": 5, "unit": "fold"}]}, {"molecule": "CO[C@H]([C@@H](C)[C@H]1O[C@]1(C)C[C@H](C)/C=C/C=C(\\C)[C@H]1O[C@@H](CC(=O)O)CCC1(C)C)[C@@H](C)O", "note": "[Compound 15, 2-((2R,6S)-6-((S,2E,4E)-7-((2R,3R)-3-((2R,3R,4R)-4-hydroxy-3-methoxypentan-2-yl)-2-methyloxiran-2-yl)-6-methylhepta-2,4-dien-2-yl)-5,5-dimethyltetrahydro-2H-pyran-2-yl)acetic acid]", "values": [{"measurement": "reduction in splicing inhibitory potency compared to herboxidiene", "setting": "[2]", "value": 3, "unit": "fold"}]}, {"molecule": "CO[C@H]([C@@H](C)[C@H]1O[C@]1(C)C[C@H](C)/C=C/C=C(\\C)[C@H]1O[C@@H](CC(=O)O)CC[C@@H]1C)[C@@H](C)O", "note": "[herboxidiene]", "values": [{"measurement": "cell cycle arrest", "setting": "WI-38", "value": "induces both G1 and G2/M cell cycle arrest"}]}, {"molecule": "C6 desmethyl herboxidiene [Compound 8]", "values": [{"measurement": "anticancer activity in human cells", "setting": "human cells", "value": "slightly lower"}, {"measurement": "splicing inhibitory activity", "setting": "[1]", "value": "slightly lower splicing inhibitory activity"}]}]}
